Results on 13 compounds are retold here after ChEMBL document CHEMBL1137373 (J Med Chem, 2006).

Data set [1] concerns the target T1, Amyloid-beta precursor protein (Homo sapiens, UniProt P05067). Description: Displacement of [125I]IMPY from beta amyloid protein 40. On the technique in general: Loss of bound radioactivity is the signal in a displacement assay; it reports binding, not function.
In data set [2] the target is T1, Amyloid-beta precursor protein. Kind of data set: Displacement of [125I]IMSB from beta amyloid protein 40.
In data set [3] the test system is Mus musculus. Kind of data set: Biodistribution in muscle of iv dosed ICR mouse after 60 mins. To be noted: in vivo, 1 h. In kind it is ADME, organism-based, Muscle tissue. In outline: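 Male ICR mice (25-30 g, four per time point) injected by tail vein with radioligand (0.74 MBq 125I or 1.85 MBq 18F) in 0.2 mL 10% ethanol-saline. Sacrificed at 2, 30, 60 or 120 min. Blood, organs, muscle and thyroid or bone weighed and counted in a gamma counter. Expressed as % injected dose per gram.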

Data set [4] is described as follows: Partition coefficient, log P of the compound. In kind it is physicochemical. To be noted: octanol/water. In outline: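 Radioligand added to octanol/water (600 µL each), vortexed 3 min, centrifuged 2000 rpm 5 min. Aliquots of both layers counted, repartitioned until consistent. Run in triplicate. Log P taken as log of octanol/water cpm ratio.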
The species entered for the next data set is Homo sapiens. Kind of data set: Increase in bioavailability in human in presence of piperine after 45 mins. Type of data set: ADME, organism-based. To be noted: in vivo, 0.75 h.
The next data set is filed under the species Rattus norvegicus. Description: Increase in bioavailability in rat in presence of piperine at 1 to 2 hrs. Type of data set: ADME, organism-based. To be noted: in vivo.
Data set [5] relates to Mus musculus. Description: Biodistribution in spleen of iv dosed piperine-treated ICR mouse after 60 mins. Type of data set: ADME, organism-based. To be noted: in vivo, 1 h. In outline:
(§1)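 Male ICR mice (25-30 g, four per time point) given radioligand mixed with piperine (2 mg/kg) in 0.2 mL 10% ethanol-saline by tail vein, 1.85 MBq for the 18F tracer. Killed at 2, 30, 60 or 120 min. Blood and organs removed, weighed and gamma-counted. Data given as % injected dose per gram tissue.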

The test system of data set [6] is Mus musculus. Description: Biodistribution in kidney of iv dosed piperine-treated ICR mouse after 2 mins. The conditions noted are these: in vivo. Type of data set: ADME, organism-based. In short, it runs like this: as §1
Data set [7] deals with Mus musculus. Description: Biodistribution in brain of iv dosed piperine-treated ICR mouse after 2 mins. To be noted: in vivo. Type of data set: ADME, organism-based. In outline:
as §1

In data set [8] the test system is Mus musculus. Kind of data set: Biodistribution in blood of iv dosed piperine-treated ICR mouse after 60 mins. To be noted: in vivo, 1 h. Type of data set: ADME, organism-based. In outline: as §1
For data set [9], the system named is Mus musculus. Kind of data set: Stability in iv dosed ICR mouse brain after 60 mins. To be noted: in vivo, 1 h. In kind it is ADME, organism-based. In short, it runs like this: (§2)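 Male ICR mice (25-30 g) given 18F radioligand (14.8 MBq/mouse) by tail vein, killed at 2, 30 and 60 min. Blood and whole brain homogenized in 1 mL chilled absolute ethanol, centrifuged 3000 rpm 3 min. Supernatant analysed by radio-TLC (20:1 CH2Cl2-CH3OH and 1:1:0.01 CH2Cl2-CH3OH-triethylamine) for percent parent radioligand.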

Data set [10] deals with Mus musculus. Description: Stability in iv dosed ICR mouse blood after 60 mins. The conditions noted are these: in vivo, 1 h. Type of data set: ADME, organism-based. In short, it runs like this:
as §2

T1 sequence (P05067 whole entry): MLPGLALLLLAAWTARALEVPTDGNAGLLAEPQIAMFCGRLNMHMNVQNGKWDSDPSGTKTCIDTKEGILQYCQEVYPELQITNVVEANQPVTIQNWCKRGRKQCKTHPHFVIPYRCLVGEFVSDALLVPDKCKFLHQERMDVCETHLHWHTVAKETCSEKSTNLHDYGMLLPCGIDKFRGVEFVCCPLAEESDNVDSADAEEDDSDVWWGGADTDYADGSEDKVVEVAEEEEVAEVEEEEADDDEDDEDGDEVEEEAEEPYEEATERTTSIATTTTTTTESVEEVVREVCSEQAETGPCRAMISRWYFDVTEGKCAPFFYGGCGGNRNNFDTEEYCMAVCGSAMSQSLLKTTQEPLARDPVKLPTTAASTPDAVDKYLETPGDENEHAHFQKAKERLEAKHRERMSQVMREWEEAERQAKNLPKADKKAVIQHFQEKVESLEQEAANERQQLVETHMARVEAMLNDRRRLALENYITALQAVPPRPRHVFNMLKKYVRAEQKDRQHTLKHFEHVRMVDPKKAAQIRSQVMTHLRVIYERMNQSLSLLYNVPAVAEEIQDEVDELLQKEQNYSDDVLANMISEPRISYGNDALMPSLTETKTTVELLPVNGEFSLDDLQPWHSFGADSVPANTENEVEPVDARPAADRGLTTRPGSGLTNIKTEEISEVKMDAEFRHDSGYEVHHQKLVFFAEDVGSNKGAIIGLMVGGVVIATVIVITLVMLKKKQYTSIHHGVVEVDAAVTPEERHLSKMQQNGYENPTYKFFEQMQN

One may read the Ki as a measure of affinity in units of concentration, obtained from inhibition or displacement. `COc1cc(/C=C/C(C)=O)cc(I)c1O`: the Ki is 36.6 nM in [1] and 20 nM in [2].

Usually logP stands for the decadic logarithm of the partition coefficient of the neutral form, usually between octanol and water. In the data set with Mus musculus [3], `COc1cc(/C=C/C(O)=C/C(C)=O)cc([125I])c1O` gave a Drug uptake of 0.26 % ID/g. This compound displayed a logP in data set [4] of 1.35.

Take `COc1cc(/C=C/C(=O)CC(=O)/C=C/c2ccc(O)c(OC)c2)ccc1O` [CURCUMIN]: the “Bioavailability Increase” value in the data set listed under Homo sapiens is given as 2000%; in the data set listed under Rattus norvegicus it was 154%.

In [1], `COc1cc(/C=C/C(O)=C/C(C)=O)ccc1OCCCF` yielded a Ki of 316 nM.

In data set [1], `COc1cc(/C=C/C(C)=O)ccc1OCCCF` returned a Ki of 839 nM.

`COc1cc(/C=C/C(O)=C/C(C)=O)cc(I)c1O` returned a Ki in [1] of 24.9 nM.

In data set [4], `COc1cc(/C=C/C(O)=C/C(=O)/C=C/c2cc([125I])c(O)c(OC)c2)ccc1O` displayed a logP of 0.94.

On to `COc1cc(/C=C/C(O)=C/C(=O)/C=C/c2cc(I)c(O)c(OC)c2)ccc1O`, for which affinity in [2] was put at a Ki of 9.37 nM.

As to `COc1cc(/C=C/C(O)=C/C(=O)/C=C/c2ccc(OCCCF)c(OC)c2)ccc1O`, in data set [2], the Ki worked out at 0.07 nM.

Consider `COc1cc(/C=C/C(O)=C/C(=O)/C=C/c2ccc(OCCC[18F])c(OC)c2)ccc1O`, for which the Drug uptake was determined as 41.07 % ID/g in the data set with Mus musculus [5]; 8.69 % ID/g in the data set on Mus musculus [6]; 0.77 % ID/g in the data set on Mus musculus [7]; 0.82 % ID/g in the data set on Mus musculus [8]; 0.27 % ID/g in the data set on Mus musculus [3]. The logP in data set [4] stood at 1.84. The results for the Activity result with Mus musculus [9] and in the data set on Mus musculus [10] were “Active” and “Not Active”, respectively.

In the case of `COc1cc(/C=C/C(C)=O)ccc1OCCF`, the Ki in data set [1] came to 233 nM.

In the case of `COc1cc(/C=C/C(O)=C/C(C)=O)ccc1OCCF`, in data set [1], affinity was put at a Ki of 958 nM.

`O=C(O)c1cc(/N=N/c2ccc(-c3ccc(/N=N/c4ccc(O)c(C(=O)O)c4)cc3)cc2)ccc1O` [CHRYSAMINE G]: the Ki in data set [2] came out at 0.16 nM.
